Experimental data published in ChEMBL document CHEMBL1153396, “Carbonic anhydrase inhibitors. Inhibition of the beta-class enzymes from the fungal pathogens Candida albicans and Cryptococcus neoformans with aliphatic and aromatic carboxylates” (Bioorg Med Chem, 2009).
Each block holds one compound with its values, some of them ahead of it.

Experiments:
[1] = Inhibition of Cryptococcus neoformans Can2
Outline: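 Recombinant purified Can2. Stopped-flow CO2 hydration assay read with 0.2 mM phenol red at 557 nm, in TRIS pH 8.3 with 20 mM NaClO4 or Na2SO4 for ionic strength. Initial rates followed over 10–100 s, CO2 1.7–17 mM, uncatalyzed rate subtracted. Enzyme and inhibitor preincubated 15 min at room temperature. Ki from non-linear least squares, mean of at least three determinations.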

Carbonic anhydrase 2 = Carbonic anhydrase 2 (Homo sapiens, UniProt P00918); test: Inhibition of human carbonic anhydrase2
Carbonic anhydrase = molecular target: T1, Carbonic anhydrase (Candida albicans (strain SC5314 / ATCC MYA-2876) (Yeast), UniProt Q5AJ71); test: Inhibition of Candida albicans Nce103
T1 sequence (Q5AJ71 whole entry): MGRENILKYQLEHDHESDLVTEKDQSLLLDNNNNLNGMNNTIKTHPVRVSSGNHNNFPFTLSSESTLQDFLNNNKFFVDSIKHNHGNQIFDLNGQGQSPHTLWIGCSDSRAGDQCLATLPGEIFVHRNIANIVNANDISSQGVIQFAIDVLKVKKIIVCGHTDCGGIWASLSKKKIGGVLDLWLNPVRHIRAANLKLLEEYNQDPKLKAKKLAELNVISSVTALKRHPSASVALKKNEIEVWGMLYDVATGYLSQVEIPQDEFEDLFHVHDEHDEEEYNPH
Outline: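 Recombinant purified C. albicans Nce103. Stopped-flow CO2 hydration assay with phenol red indicator (0.2 mM) read at 557 nm. Tris buffer pH 8.3 with 20 mM Na2SO4 or NaClO4 for ionic strength. CO2 1.7–17 mM. Initial rates over 10–100 s, uncatalyzed rate subtracted. Enzyme and inhibitor preincubated 15 min at room temperature. Ki by non-linear least squares from three assays.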

- Ki [1]: 8.7 µM
- Ki (Carbonic anhydrase 2): 989 µM
- Ki (Carbonic anhydrase): 8.6 µM
Structure (SMILES): O=C([O-])/C=C\C(=O)[O-].[Na+].[Na+] [SODIUM MALEATE]

Structure (SMILES): O=C([O-])CC(=O)[O-].[Na+].[Na+] [DISODIUM MALONATE]
- Ki [1]: 793 µM
- Ki (Carbonic anhydrase): 26.3 µM

Structure (SMILES): CCC(=O)[O-].[Na+] [SODIUM PROPIONATE]
- Ki [1]: 404 µM
- Ki (Carbonic anhydrase 2): 960 µM
- Ki (Carbonic anhydrase): 51.5 µM

Structure (SMILES): O=C(O)c1c(F)c(F)cc(F)c1F
- Ki [1]: 49.1 µM
- Ki (Carbonic anhydrase): 61.6 µM

Structure (SMILES): CCCC(=O)[O-].[Na+] [SODIUM BUTYRATE]
- Ki [1]: 225 µM
- Ki (Carbonic anhydrase 2): 1030 µM
- Ki (Carbonic anhydrase): 26.9 µM

Structure (SMILES): C[C@H](O)C(=O)[O-].[Na+]
- Ki [1]: 953 µM
- Ki (Carbonic anhydrase 2): 3220 µM
- Ki (Carbonic anhydrase): 46.8 µM

Structure (SMILES): O=C([O-])C[C@H](O)C(=O)[O-].[Na+].[Na+]
- Ki [1]: 899 µM
- Ki (Carbonic anhydrase 2): 1870 µM
- Ki (Carbonic anhydrase): 87.7 µM

Structure (SMILES): O=C([O-])C(=O)[O-].[Na+].[Na+] [SODIUM OXALATE]
- Ki [1]: 67.7 µM
- Ki (Carbonic anhydrase): 37.7 µM

Structure (SMILES): O=C([O-])c1ccccc1.[Na+] [SODIUM BENZOATE]
- Ki [1]: 1270 µM
- Ki (Carbonic anhydrase): 24.4 µM

Structure (SMILES): O=C[O-].[Na+] [SODIUM FORMATE]
- Ki [1]: 53.5 µM
- Ki (Carbonic anhydrase): 35.1 µM

Structure (SMILES): CC(=O)[O-].[Na+] [SODIUM ACETATE]
- Ki [1]: 7.3 µM
- Ki (Carbonic anhydrase): 36 µM

Structure (SMILES): O=C([O-])CC(O)(CC(=O)[O-])C(=O)[O-].[Na+].[Na+].[Na+] [SODIUM CITRATE]
- Ki [1]: 88.6 µM
- Ki (Carbonic anhydrase): 39.1 µM

Structure (SMILES): CC(=O)C(=O)O [PYRUVATE SODIUM]
- Ki [1]: 787 µM
- Ki (Carbonic anhydrase): 106 µM

Structure (SMILES): CCCCC(=O)[O-].[Na+] [SODIUM VALERATE]
- Ki [1]: 42.8 µM
- Ki (Carbonic anhydrase 2): 257 µM
- Ki (Carbonic anhydrase): 94 µM
